pIC50: −log10 of the molar value.
tested on: Plasmodium falciparum; assay: Antimalarial activity against chloroquine-sensitive Plasmodium falciparum F-32 Tanzania infected in blood assessed as decrease in parasitaemia after 48 hrs; type: functional, organism-based
Outline: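 P. falciparum F-32 Tanzania (chloroquine-sensitive) grown in glucose-enriched RPMI 1640 with 10% human serum at 37 °C. After 24 h at 37 °C, the medium was replaced with fresh medium containing compound in DMSO at three concentrations (0.1, 1, 10). Incubation continued 48 h. On day three, a blood smear from each well was used to score parasitaemia versus control. IC50 was read graphically against concentration.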

Going from C=Cc1cccc(-c2cc3c(cc2C(=O)OC)OCO3)c1N(C)CCCC to C=Cc1cccc(-c2cc3c(cc2C(=O)O)OCO3)c1N(C)CCCC, the pIC50 falls from 4.12 to < 4.00.

Compared with C[N+]1([O-])CCC2=C[C@H](O)[C@H]3OC(=O)c4cc5c(cc4[C@H]3[C@@H]21)OCO5 (stereo partly drawn), CN1CCC2=C[C@H](O)[C@H]3OC(=O)c4cc5c(cc4[C@H]3[C@@H]21)OCO5 is 0.84 log units higher in pIC50: 4.06 for the first, 4.90 for the second. The second is the more potent here.

CN1CCC2=CC(=O)[C@H]3OC(=O)c4cc5c(cc4[C@H]3[C@@H]21)OCO5 [2-OXOHIPPEASTRINE] and CC(=O)O[C@H]1C=C2CCN(C)[C@H]2[C@@H]2c3cc4c(cc3C(=O)O[C@@H]21)OCO4 are within 0.2 log units of each other in pIC50: 4.10 for the first, 4.23 for the second.

First: CN1CCC2=C[C@H](O)[C@H]3NC(=O)c4cc5c(cc4[C@H]3[C@@H]21)OCO5
Second: CC(C)C(=O)O[C@H]1C=C2CCN(C)[C@H]2[C@@H]2c3cc4c(cc3C(=O)O[C@@H]21)OCO4
The pIC50 of the first is 0.49 log units higher: 4.73 for the first, 4.24 for the second.

C=Cc1cccc(-c2cc3c(cc2C(=O)O)OCO3)c1N(C)CC and C=Cc1cccc(-c2cc3c(cc2C(=O)O)OCO3)c1N(C)C are within 0.2 log units of each other in pIC50: 4.06 for the first, 4.17 for the second.

CN1CC[C@]2(Cl)C=C[C@H]3OC(=O)c4cc5c(cc4[C@H]3[C@H]12)OCO5 and CN1CC[C@]2(Br)C[C@H](O)[C@H]3OC(=O)c4cc5c(cc4[C@H]3[C@H]12)OCO5 are within 0.2 log units of each other in pIC50: 4.08 for the first, 4.23 for the second.

First: CN1CCC2=C[C@H](O)[C@H]3OC(=O)c4cc(O)c(O)cc4[C@H]3[C@@H]21
Second: COc1cc2c(cc1OC)[C@@H]1[C@H](OC2=O)[C@@H](O)C=C2CCN(C)[C@H]21
The pIC50 of the first is 0.93 log units higher: 5.00 for the first, 4.07 for the second.

Compared with C=Cc1cccc(-c2cc3c(cc2C(=O)O)OCO3)c1N(C)CCCCCCCCCCC, C=Cc1cccc(-c2cc3c(cc2C(=O)OC)OCO3)c1N(C)C is higher in pIC50: < 4.00 for the first, 4.17 for the second.

CN1CC=C2C=C[C@H]3OC(=O)c4cc5c(cc4[C@H]3[C@@H]21)OCO5 and CN1CC[C@@H]2C[C@H](O)[C@H]3OC(=O)c4cc5c(cc4[C@H]3[C@@H]21)OCO5 are within 0.2 log units of each other in pIC50: 4.03 for the first, 4.10 for the second.

CN1CC[C@@]2(O)[C@@H]1[C@@H]1c3cc4c(cc3C(=O)O[C@@H]1[C@@H](O)[C@@H]2O)OCO4 and CN1CC[C@]2(O)[C@H](Br)[C@H](O)[C@H]3OC(=O)c4cc5c(cc4[C@H]3[C@H]12)OCO5 are within 0.2 log units of each other in pIC50: 4.16 for the first, 4.23 for the second.

C=Cc1ccc(C(=O)O[C@H]2C=C3CCN(C)[C@H]3[C@@H]3c4cc5c(cc4C(=O)O[C@@H]32)OCO5)cc1 and CN1CCC2=C[C@H](OC(=O)c3ccc(Br)cc3)[C@H]3OC(=O)c4cc5c(cc4[C@H]3[C@@H]21)OCO5 are within 0.2 log units of each other in pIC50: 4.31 for the first, 4.37 for the second.

First: COC(=O)c1cc2c(cc1-c1cc(OC(C)=O)cc3c1N(C)CC3)OCO2
Second: COC(=O)c1cc(C(=O)OC)cc(C(=O)O[C@H]2C=C3CCN(C)[C@H]3[C@@H]3c4cc5c(cc4C(=O)O[C@@H]32)OCO5)c1
The pIC50 of the first is 0.98 log units lower: 4.15 for the first, 5.13 for the second. The second is the more potent here.

CN1CCC2=C[C@H](OC(=O)c3cccc(C(=O)O[C@H]4C=C5CCN(C)[C@H]5[C@@H]5c6cc7c(cc6C(=O)O[C@@H]54)OCO7)c3)[C@H]3OC(=O)c4cc5c(cc4[C@H]3[C@@H]21)OCO5 and CN1CCC2=C[C@H](OC(=O)c3ccc(C(=O)O[C@H]4C=C5CCN(C)[C@H]5[C@@H]5c6cc7c(cc6C(=O)O[C@@H]54)OCO7)cc3)[C@H]3OC(=O)c4cc5c(cc4[C@H]3[C@@H]21)OCO5 are the same in pIC50: 5.89 for the first, 5.89 for the second.

CN1CCC2=C[C@H](O)[C@H]3OC(=O)c4cc5c(cc4[C@@]3(O)[C@@H]21)OCO5 and CCOC(=O)O[C@H]1C=C2CCN(C)[C@H]2[C@@H]2c3cc4c(cc3C(=O)O[C@@H]21)OCO4 are within 0.2 log units of each other in pIC50: 4.22 for the first, 4.21 for the second.

CN1CCC2=C[C@H](OC(=O)c3cccnc3)[C@H]3OC(=O)c4cc5c(cc4[C@H]3[C@@H]21)OCO5 and C=CCCC(=O)O[C@H]1C=C2CCN(C)[C@H]2[C@@H]2c3cc4c(cc3C(=O)O[C@@H]21)OCO4 are within 0.2 log units of each other in pIC50: 4.30 for the first, 4.26 for the second.

Compared with C[N+]1=CCC2=C[C@H](O)[C@H]3OC(=O)c4cc5c(cc4[C@H]3[C@@H]21)OCO5, CN1CCC2=C[C@H](OC(=O)CCCCC(=O)O[C@H]3C=C4CCN(C)[C@H]4[C@@H]4c5cc6c(cc5C(=O)O[C@@H]43)OCO6)[C@H]3OC(=O)c4cc5c(cc4[C@H]3[C@@H]21)OCO5 is higher in pIC50: < 4.00 for the first, 5.40 for the second. The second is the more potent here.

CN1CCC2=C[C@H](OC(=O)c3cccc(C(=O)O[C@H]4C=C5CCN(C)[C@H]5[C@@H]5c6cc7c(cc6C(=O)O[C@@H]54)OCO7)n3)[C@H]3OC(=O)c4cc5c(cc4[C@H]3[C@@H]21)OCO5 gave a pIC50 of 5.41.

From ChEMBL document CHEMBL2375221, “Preparation and antimalarial activity of semisynthetic lycorenine derivatives” (Eur J Med Chem, 2013)
